ChEMBL document CHEMBL1122815, “Synthesis and hypoglycemic activity of N-alkylated hydrazonopropionic acids” (J Med Chem, 1985)

Columns and labels:
Cavia porcellus [1] = test: Hypoglycemic activity was given as differences between the mean changes in blood glucose concentration in control group and the treated group after a dose of 25 mg/kg, ip; format: functional; conditions: route intraperitoneal
Outline: (§1)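 Guinea pigs fasted from about 20 h before and throughout the study, with free access to water; six animals per dose group. Compound was given ip as a neutral solution, and a parallel control group received physiological NaCl ip. Ear-vein blood (10 μL) was taken before dosing and then hourly to 6 h. Glucose was measured by hexokinase on the hemolysate. The effect was calculated as the % difference of the lowest glucose relative to the initial value. U-test, p ≤ 0.05.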

Cavia porcellus [2] = test: Hypoglycemic activity was given as differences between the mean changes in blood glucose concentration in control group and the treated group after a dose of 50 mg/kg, ip; format: functional; conditions: route intraperitoneal; outline: as §1
Cavia porcellus [3] = test: Hypoglycemic activity at a dose of 20 mg/kg administered intraperitoneally; format: functional; conditions: dose 50 mg/kg; route intraperitoneal; in the assay text read “50 mg/kg” for “20 mg/kg”; outline: as §1
[4] = Lethal dose on oral administration to rats was determined; format: toxicity, organism-based; conditions: rat, in vivo

SMILES	Decrease in blood glucose (Cavia porcellus [1]) [%]	other results
C/C(=N\NCCc1ccccc1)C(=O)O	40	
C/C(=N\NC/C=C/c1ccc(Cl)cc1)C(=O)O	9	
C/C(=N\NCCCC1CCCC1)C(=O)O	68	
C/C(=N\NC/C=C/c1cccc(Cl)c1)C(=O)O	14	Decrease in blood glucose (Cavia porcellus [2]): 6%
C/C(=N\NCCc1ccc(F)cc1)C(=O)O	21	
CCC/C=C/CN/N=C(\C)C(=O)O	43	
C/C(=N\NC/C=C/c1ccccc1)C(=O)[O-].[Na+]	15	
C/C(=N\NCC(C)Cc1ccccc1)C(=O)O (centres undefined)		Decrease in blood glucose (Cavia porcellus [2]): 22%
C/C(=N\NCCOc1ccccc1)C(=O)O	22	
CC/C=C/CCN/N=C(\C)C(=O)O	82	
C/C(=N\NCCCCc1ccccc1)C(=O)[O-].[Na+]	34	
C/C(=N\NCCCc1ccccc1)C(=O)[O-].[Na+]		Decrease in blood glucose (Cavia porcellus [2]): 23%
CCCCCCCCN/N=C(\C)C(=O)O	69	
C/C(=N\NC/C=C/c1cccc(C)c1)C(=O)O	22	
C/C(=N\NCc1ccccc1)C(=O)O	7	
CCCN/N=C(\C)C(=O)O	24	
CCCCCCCN/N=C(\C)C(=O)O	70	
COc1ccc(CCN/N=C(\C)C(=O)O)cc1	7	
C/C(=N\NCCc1ccc(Cl)cc1)C(=O)O	11	
C/C(=N\NCCc1ccc(C)cc1)C(=O)O	8	
CCC(C)CCCN/N=C(\C)C(=O)O (centres undefined)	41	

SMILES	Decrease in blood glucose (Cavia porcellus [1]) [%]	other results
C/C(=N\NCC/C=C/c1ccccc1)C(=O)O	15	
CCCCN/N=C(\C)C(=O)O	41	
CCCOCCCCN/N=C(\C)C(=O)O	22	
C/C(=C\CN/N=C(\C)C(=O)O)c1ccccc1	20	
C=CCCCCN/N=C(\C)C(=O)[O-].[Na+]	60	
COCCCCCCN/N=C(\C)C(=O)O	22	
CCCCCCN/N=C(\C)C(=O)O	72	
CCCCCN/N=C(\C)C(=O)[O-].[Na+]	45	
C/C(=N\NCCc1ccccc1)C(N)=O		Decrease in blood glucose (Cavia porcellus [2]): 15%
C/C(=N\NCCc1ccccc1C)C(=O)O		Decrease in blood glucose (Cavia porcellus [2]): 14%
C/C(=N\NCCCC1CCCCC1)C(=O)[O-].[Na+]	13	
CCCCCCCCCN/N=C(\C)C(=O)O		Decrease in blood glucose (Cavia porcellus [3]): 25%
C/C(=N\NCCc1cccc(C(F)(F)F)c1)C(=O)O		Decrease in blood glucose (Cavia porcellus [2]): 13%
CCOC(=O)/C(C)=N/NCCc1ccccc1	14	
C/C(=N\NC(C)Cc1ccccc1)C(=O)[O-].[Na+] (centres undefined)		Decrease in blood glucose (Cavia porcellus [2]): 14%
CCCCCC(C)N/N=C(\C)C(=O)O (centres undefined)	45	
C/C(=N\NCCC1CCCCC1)C(=O)O	48	LD50 [4]: 520 mg/kg
C/C(=C/c1ccccc1)CN/N=C(\C)C(=O)O		LD50 [4]: 680 mg/kg
C/C(=N\NCC(C)c1ccccc1)C(=O)[O-].[Na+] (centres undefined)		Decrease in blood glucose (Cavia porcellus [2]): 15%
C/C(=N\NCCc1cccc(C)c1)C(=O)[O-].[Na+]	24	
N=C(N)NC(=N)NCCc1ccccc1 [PHENFORMIN]	70	
